2 compounds from BindingDB's records for doi:10.1016/j.bmcl.2010.09.046 (Human Biomolecular Research Institute, 2010) can be followed below.

Molecules are shown by their SMILES.

What is called IC50 is the concentration needed to halve the response being measured.

For test [1], the target named is T1, Bcl-2-related protein A1 (Homo sapiens, UniProt Q16548).
T1 sequence (Q16548 whole entry): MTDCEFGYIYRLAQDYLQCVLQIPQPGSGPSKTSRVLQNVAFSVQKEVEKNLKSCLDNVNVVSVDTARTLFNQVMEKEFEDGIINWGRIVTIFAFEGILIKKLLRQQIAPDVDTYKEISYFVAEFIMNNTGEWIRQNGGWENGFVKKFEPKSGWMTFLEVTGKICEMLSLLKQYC
Briefly: Inhibition of N-terminal FITC BH3 peptide binding to GST-tagged Bfl1 by fluorescence polarization assay. In a few lines: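 Then FITC-Bid BH3 peptide (5.6 nM working solution) was added and incubated 4 h at room temperature. Ten concentrations in 10% DMSO. Fluorescence polarization read at ex 485/em 530 nm. IC50 from sigmoidal dose-response non-linear regression.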

The target in test [2] is T1, Bcl-2-related protein A1. Briefly: Inhibition of N-terminal FITC BH3 peptide binding to GST-tagged Bfl1 by time resolved-FRET assay. In a few lines:
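10-point 2-fold dilution series in 10% final DMSO, in duplicate wells. FITC-Bid (5.6 nM) plus Tb-antibody (2.5 nM) was then added and incubated 4 h at room temperature. TR-FRET read at ex 340 nm, signal taken as the 520/490 nm emission ratio.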

On to `CN1CCN(c2cc(O)n(-c3ccc(Cl)c(Cl)c3)c2O)CC1` [1-(3,4-dichlorophenyl)-3-(4-methylpiperazin-1-yl)pyrrolidine-2,5-dione], for which the IC50 at Bcl-2-related protein A1 [1] and at Bcl-2-related protein A1 [2] was above 10 µM in each case.

Take `Oc1c(Cl)c(N=Cc2ccccc2)c(O)n1-c1ccc(Cl)c(Cl)c1` [MLS-0067125.0001]: the IC50 on Bcl-2-related protein A1 [1] and on Bcl-2-related protein A1 [2] was above 50 µM in each case.
